Data from paper PMC6900552 (Acta Pharmaceutica Sinica. B, 2019).
Like-named read-outs stand apart in the source and are kept apart here. One block for each compound: values may come before it.

Key:
PCSK9 mRNA [1] = conditions: read-out: IC50 of decreasing PCSK9 mRNA level; cited from earlier work
[2] = cited from earlier work
[3] = 32 hypercholesterolemic patients, 3 months of treatment; cited from earlier work
HepG2 cells = assay: DiI-LDL uptake assay; assay type: cell-based, human; conditions: 5 μmol/L, 24 h, then 20 μg/mL DiI-LDL 4 h, fold of vehicle
Summary of the method: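 Washes: PBS/0.4% albumin ×2, PBS ×3. Isopropanol extraction 20 min RT; fluorescence ex 520/em 570 nm; residual cells lysed in 0.5 mol/L NaOH for protein determination.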

[4] = target: serotonin 5-HT1B receptor (Homo sapiens, UniProt P28222); assay: Whole-cell binding assay, 5-HT1B
Summary of the method: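 CHO-K1 cells stably expressing 5-HT1B were seeded at 3 × 10⁴ cells/well and assayed 24 h later. Cells were incubated overnight at 4 °C with 1 nmol/L ³H-GR125743 or ³H-mesulergine plus unlabeled test compound (1.28 nmol/L–100 μmol/L). They were then washed with ice-cold PBS and lysed (PBS, 20 mmol/L Tris-HCl, 1% Triton X-100, pH 7.4). Bound radioactivity was scintillation-counted, and IC50 came from nonlinear regression.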

dopamine D1 = dopamine D1 (Homo sapiens, UniProt P21728); assay: Calcium mobilization assay, dopamine D1 antagonist activity; assay type: cell-based; conditions: HEK293 D1/Gα16 cells
Summary of the method: (§1)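 HEK293 cells stably co-expressing the receptor and Gα16 were seeded in 96-well plates and grown 24 h. Cells were loaded with 2 μmol/L Fluo-4 AM in HBSS (pH 7.4, BSA 5 g/L, sulfinpyrazone 250 μmol/L) at 37 °C for 45 min. Test compound was added for 10 min at RT, then the respective agonist. Calcium signal was read at ex 485/em 525 nm. IC50 came from nonlinear-regression dose–response curves.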

dopamine D2 = dopamine D2 (Homo sapiens, UniProt P14416); assay: Calcium mobilization assay, dopamine D2 antagonist activity; assay type: cell-based; conditions: HEK293 D2/Gα16 cells
Summary of the method: as §1

[5] = target: beta-1 adrenergic receptor (Homo sapiens, UniProt P08588); assay: Calcium mobilization assay, β1 adrenergic receptor antagonist activity; assay type: cell-based; conditions: HEK293 β1-AR/Gα16 cells
Summary of the method: as §1

[6] = In vivo cholesterol-lowering assay in HFD-induced hyperlipidemic hamsters; design: species or system Syrian hamster; conditions: 21 days, vs HFD control
Summary of the method: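 Male Syrian hamsters (100–120 g) were acclimatized 7 days, then fed a high-fat diet (0.5% cholesterol) for 1 week. They were randomized to groups of n = 7. Test compound (30 mg/kg) or fenofibrate positive control (100 mg/kg) was given by daily oral gavage for 21 days; controls received 0.5% CMC-Na vehicle. After a 15 h fast, serum was taken under anesthesia and TC and LDL-C were measured by kit. Mean ± SEM.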

hERG channel = hERG channel (Homo sapiens, UniProt Q12809); assay: hERG testing; assay type: cell-based
Summary of the method: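 FluxOR thallium-flux assay in CHO-hERG-ZG cells kept under G418 and hygromycin B (100 μg/mL each). Cells were plated and held 30 min at RT in the dark, then 16–18 h at 37 °C. Dye loading ran 90 min at RT in the dark, then the medium was swapped for assay buffer and compound added for 20 min at RT in the dark. Fluorescence was recorded every 2 s to 10 s; stimulus buffer was added at 10 s, then recording continued every 1 s to 180 s.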

[7] = Pharmacokinetic profiles in male hamsters; assay type: in vivo; conditions: hamster, serum
Summary of the method: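 Male hamsters, n = 3 per group, received test compound either at 20 mg/kg by oral gavage in 0.5% CMC-Na or at 10 mg/kg i.v. in 5% DMSO/10% cremophor EL/85% saline. Blood was drawn at 0, 0.5, 1, 2, 4, 6, 8, 10, 12 and 24 h, and serum was separated at 4000×g for 10 min. Serum levels were measured by LC/MS/MS. Parameters are averages of three runs.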

PCSK9 = PCSK9 ELISA in HepG2 cells; assay type: cell-based, human; conditions: read-out: IC50 of PCSK9 protein expression, 24 h
LDLR = assay: Western blot analysis of LDLR expression in HepG2 cells; assay type: cell-based, human; conditions: 5 μmol/L, 24 h
PCSK9 mRNA [8] = assay: Real-time PCR of PCSK9 mRNA in HepG2 cells; assay type: cell-based; conditions: Homo sapiens, HepG2, 24 h, read-out: IC50 of PCSK9 mRNA expression

Sequence of dopamine D1 (P21728 whole entry): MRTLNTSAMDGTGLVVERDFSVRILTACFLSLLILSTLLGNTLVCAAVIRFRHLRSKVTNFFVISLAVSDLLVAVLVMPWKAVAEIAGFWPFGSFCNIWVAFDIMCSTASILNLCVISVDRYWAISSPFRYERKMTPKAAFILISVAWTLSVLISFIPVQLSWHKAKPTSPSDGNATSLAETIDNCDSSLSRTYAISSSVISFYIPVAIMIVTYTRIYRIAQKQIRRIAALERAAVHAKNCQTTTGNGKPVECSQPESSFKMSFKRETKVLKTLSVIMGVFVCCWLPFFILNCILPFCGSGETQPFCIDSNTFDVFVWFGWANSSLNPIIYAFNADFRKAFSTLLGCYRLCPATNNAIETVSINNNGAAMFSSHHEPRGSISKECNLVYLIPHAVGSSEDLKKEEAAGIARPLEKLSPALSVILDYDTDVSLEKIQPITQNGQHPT
Sequence of beta-1 adrenergic receptor (P08588 whole entry, species assumed): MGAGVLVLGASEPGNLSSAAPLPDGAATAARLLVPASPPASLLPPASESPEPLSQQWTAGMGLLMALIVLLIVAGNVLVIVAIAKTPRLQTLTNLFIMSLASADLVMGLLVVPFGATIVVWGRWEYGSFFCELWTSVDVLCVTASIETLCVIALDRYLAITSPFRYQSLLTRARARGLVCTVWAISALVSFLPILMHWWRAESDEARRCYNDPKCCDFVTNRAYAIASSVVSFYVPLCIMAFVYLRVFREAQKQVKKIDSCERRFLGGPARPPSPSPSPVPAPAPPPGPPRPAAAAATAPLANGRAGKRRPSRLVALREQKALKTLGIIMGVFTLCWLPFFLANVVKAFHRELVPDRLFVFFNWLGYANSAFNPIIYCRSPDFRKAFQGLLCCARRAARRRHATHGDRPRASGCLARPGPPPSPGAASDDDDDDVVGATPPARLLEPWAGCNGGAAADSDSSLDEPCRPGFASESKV
Sequence of dopamine D2 (P14416 whole entry): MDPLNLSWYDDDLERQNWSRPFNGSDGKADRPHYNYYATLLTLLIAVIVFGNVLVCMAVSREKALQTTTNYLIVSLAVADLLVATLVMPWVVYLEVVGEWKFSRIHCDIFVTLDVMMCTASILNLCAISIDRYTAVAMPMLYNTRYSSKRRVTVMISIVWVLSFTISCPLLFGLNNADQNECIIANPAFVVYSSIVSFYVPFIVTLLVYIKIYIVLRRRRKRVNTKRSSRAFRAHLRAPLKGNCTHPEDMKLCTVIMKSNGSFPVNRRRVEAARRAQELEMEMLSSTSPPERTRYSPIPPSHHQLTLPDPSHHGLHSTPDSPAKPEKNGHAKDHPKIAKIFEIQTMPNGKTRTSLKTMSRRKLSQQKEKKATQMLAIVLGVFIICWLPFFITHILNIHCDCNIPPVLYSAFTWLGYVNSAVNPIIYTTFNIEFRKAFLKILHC
Sequence of serotonin 5-HT1B receptor (P28222 whole entry): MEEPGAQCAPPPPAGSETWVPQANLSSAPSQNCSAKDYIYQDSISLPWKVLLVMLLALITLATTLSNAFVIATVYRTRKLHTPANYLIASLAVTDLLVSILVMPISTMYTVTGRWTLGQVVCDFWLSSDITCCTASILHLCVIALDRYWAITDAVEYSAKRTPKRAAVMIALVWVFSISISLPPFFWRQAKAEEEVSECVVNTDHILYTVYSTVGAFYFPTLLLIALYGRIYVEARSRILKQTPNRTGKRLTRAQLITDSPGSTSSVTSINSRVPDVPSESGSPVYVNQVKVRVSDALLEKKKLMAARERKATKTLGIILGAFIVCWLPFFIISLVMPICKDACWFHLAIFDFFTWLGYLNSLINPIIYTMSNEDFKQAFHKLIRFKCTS
Sequence of hERG channel (Q12809 whole entry): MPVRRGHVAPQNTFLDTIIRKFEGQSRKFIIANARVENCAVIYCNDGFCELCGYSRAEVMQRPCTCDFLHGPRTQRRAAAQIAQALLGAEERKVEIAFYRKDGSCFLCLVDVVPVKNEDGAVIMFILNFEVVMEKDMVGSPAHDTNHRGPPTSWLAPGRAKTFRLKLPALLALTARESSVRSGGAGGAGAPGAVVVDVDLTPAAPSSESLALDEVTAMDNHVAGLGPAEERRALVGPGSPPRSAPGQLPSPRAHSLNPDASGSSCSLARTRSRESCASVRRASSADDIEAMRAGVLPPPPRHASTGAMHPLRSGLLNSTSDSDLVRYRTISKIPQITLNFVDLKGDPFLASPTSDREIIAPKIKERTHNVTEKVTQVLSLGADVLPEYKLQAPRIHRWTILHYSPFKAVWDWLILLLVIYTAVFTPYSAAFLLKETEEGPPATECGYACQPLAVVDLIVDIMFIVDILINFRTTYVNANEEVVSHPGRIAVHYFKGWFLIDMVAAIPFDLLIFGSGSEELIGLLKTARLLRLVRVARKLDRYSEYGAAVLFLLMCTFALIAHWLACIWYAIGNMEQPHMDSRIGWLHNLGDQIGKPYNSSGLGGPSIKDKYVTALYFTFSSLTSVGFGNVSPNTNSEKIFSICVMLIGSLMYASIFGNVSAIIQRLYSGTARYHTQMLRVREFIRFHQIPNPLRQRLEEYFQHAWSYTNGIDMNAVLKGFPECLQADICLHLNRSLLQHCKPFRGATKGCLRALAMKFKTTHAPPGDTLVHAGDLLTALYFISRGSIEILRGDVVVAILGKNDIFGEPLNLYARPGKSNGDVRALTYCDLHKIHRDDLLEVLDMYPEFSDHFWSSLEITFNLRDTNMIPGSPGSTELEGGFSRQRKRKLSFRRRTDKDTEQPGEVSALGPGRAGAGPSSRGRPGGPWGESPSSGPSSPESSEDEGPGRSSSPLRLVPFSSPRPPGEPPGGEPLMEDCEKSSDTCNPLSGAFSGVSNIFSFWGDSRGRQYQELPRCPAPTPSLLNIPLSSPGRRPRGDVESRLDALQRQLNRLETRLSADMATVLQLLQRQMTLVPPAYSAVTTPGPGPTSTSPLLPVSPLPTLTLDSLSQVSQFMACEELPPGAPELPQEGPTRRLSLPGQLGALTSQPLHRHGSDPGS

SMILES: COc1ccc2cc3[n+](cc2c1OC)CCc1cc2c(cc1-3)OCO2 [Berberine]
IC50 (PCSK9 mRNA [1]): 8.04 µM
bioavailability (F) [2]: < 1%
oral bioavailability [2]: ~0%
reduction of LDL-C [3]: 25%
reduction of serum total cholesterol (TC) [3]: 29%
DiI-LDL uptake rate (compared to vehicle, mean±SEM) (HepG2 cells): 1.38±0.03

IC50 [4]: 47.2 ± 1.22 µM
IC50 (dopamine D1): 5.56 ± 0.08 µM
IC50 (dopamine D2): 17.9 ± 0.86 µM
IC50 [5]: > 100 µM
SMILES: COc1cc2c(cc1OCc1ccccc1F)C1Cc3c(n(CO)c4ccccc34)CN1CC2 (centres unmarked) [Compound 8, (2-((2-Fluorobenzyl)oxy)-3-methoxy-5,6,14,14a-tetrahydroindolo[3′,2′:4,5]pyrido[2,1-a]isoquinolin-9(8H)-yl)methanol]
DiI-LDL uptake rate (compared to vehicle, mean±SEM) (HepG2 cells): 1.04±0.04

IC50 [4]: > 100 µM
IC50 (dopamine D1): 1.71 ± 0.1 µM
IC50 (dopamine D2): > 100 µM
IC50 [5]: ~100 µM
SMILES: COc1ccc2c(c1)c1c(n2CO)CN2CCc3cc(OC)c(OCc4ccc(F)cc4)cc3C2C1 (centres unmarked) [Compound 18, (2-((4-Fluorobenzyl)oxy)-3,12-dimethoxy-5,6,14,14a-tetrahydroindolo[3′,2′:4,5]pyrido[2,1-a]isoquinolin-9(8H)-yl)methanol]

IC50 [4]: > 100 µM
IC50 (dopamine D1): 2.35 ± 0.07 µM
IC50 (dopamine D2): ~50 µM
IC50 [5]: ~100 µM
SMILES: COc1ccc2c(c1)c1c(n2CO)CN2CCc3cc(OC)c(OCC(F)(F)F)cc3C2C1 (centres unmarked) [Compound 21, (3,12-Dimethoxy-2-(2,2,2-trifluoroethoxy)-5,6,14,14a-tetrahydroindolo[3′,2′:4,5]pyrido[2,1-a]isoquinolin-9(8H)-yl)methanol]
DiI-LDL uptake rate (compared to vehicle, mean±SEM) (HepG2 cells): 1.45±0.04^∗∗

IC50 [4]: 13.4 ± 0.51 µM
IC50 (dopamine D1): ~100 µM
IC50 (dopamine D2): ≥ 100 µM
AUC(0-inf) ([7]; iv, 10 mg/kg): 2090 ng·h/mL
MRT ([7]; iv, 10 mg/kg): 4.13 h
clearance ([7]; iv, 10 mg/kg): 84.1 mL/min/kg
half-life ([7]; iv, 10 mg/kg): 3.61 h
bioavailability ([7]; oral, 20 mg/kg): 21.9%
AUC(0-inf) ([7]; po, 20 mg/kg): 1000 ng·h/mL
Cmax ([7]; po, 20 mg/kg): 169 ng/mL
MRT ([7]; po, 20 mg/kg): 10.3 h
half-life ([7]; po, 20 mg/kg): 6.35 h
IC50 [5]: ≥ 100 µM
IC50 (PCSK9): 1.34 µM
IC50 (PCSK9 mRNA [8]): 1.1 µM
SMILES: COc1ccc2c(c1)c1c(n2CO)CN2CCc3cc(OCc4ccccc4)c(OC)cc3C2C1 (centres unmarked) [Compound 22, (3-(Benzyloxy)-2,12-dimethoxy-5,6,14,14a-tetrahydroindolo[3′,2′:4,5]pyrido[2,1-a]isoquinolin-9(8H)-yl)methanol]
reduction in serum LDL-C ([6]; 30 mg/kg oral gavage daily): 41.4%
reduction in serum TC ([6]; 30 mg/kg oral gavage daily): 36.7%
IC50 (hERG channel): 7.99 µM
LDLR expression compared to DMSO (LDLR): 2.06 fold

SMILES: CC(C)OC(=O)C(C)(C)Oc1ccc(C(=O)c2ccc(Cl)cc2)cc1 [fenofibrate, reference compound]
decrease of serum LDL-C ([6]; p.o. 100 mg/kg daily): 79.4%
decrease of serum TC ([6]; p.o. 100 mg/kg daily): 71.3%
